Activity, max activation and EC50 data for 35 compounds are collected here from ChEMBL document CHEMBL3232993, “Design, synthesis, and structure-activity relationship of a novel series of GluN2C-selective potentiators” (J Med Chem, 2014).

What all share (format): cell-based
Test [1] deals with Glutamate NMDA receptor; Grin1/Grin2a (Rattus norvegicus) (UniProt P35439+Q00959). As to the kind of experiment: Potentiation of rat recombinant GluN1/GluN2A expressed in Xenopus laevis oocytes assessed as increase in glutamate/glycine-induced current response at 30 uM by two-electrode voltage clamp technique relative to control. A digest of the protocol:
(§1)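 Two-electrode voltage clamp at −40 mV on Xenopus oocytes coexpressing GluN1 with GluN2A, 2B, 2C or 2D. […] Compounds came from 20 mM DMSO stocks, with 0.05–0.5% final DMSO. Some GluN2A oocytes were injected with K-BAPTA to limit current run-up. Recording solution was pH 7.4, 23 °C.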

Test [2] addresses Glutamate NMDA receptor; Grin1/Grin2b (Rattus norvegicus) (UniProt P35439+Q00960). Kind of test: Potentiation of rat recombinant GluN1/GluN2B expressed in Xenopus laevis oocytes assessed as increase in glutamate/glycine-induced current response at 30 uM by two-electrode voltage clamp technique relative to control. The method, boiled down: as §1
Test [3] addresses Glutamate NMDA receptor; Grin1/Grin2c (Rattus norvegicus) (UniProt P35439+Q00961). Kind of test: Potentiation of rat recombinant GluN1/GluN2C expressed in Xenopus laevis oocytes assessed as increase in glutamate/glycine-induced current response at 30 uM by two-electrode voltage clamp technique relative to control. A digest of the protocol:
as §1

The target in test [4] is Ionotropic glutamate receptor NMDA 1/2D (Rattus norvegicus) (UniProt P35439+Q62645). Kind of test: Potentiation of rat recombinant GluN1/GluN2D expressed in Xenopus laevis oocytes assessed as increase in glutamate/glycine-induced current response at 30 uM by two-electrode voltage clamp technique relative to control. A digest of the protocol:
as §1

For test [5], the target named is Glutamate NMDA receptor; Grin1/Grin2c (Rattus norvegicus, UniProt P35439+Q00961). Kind of test: Potentiation of rat recombinant GluN1/GluN2C expressed in Xenopus laevis oocytes assessed as increase in glutamate/glycine-induced current response by two-electrode voltage clamp technique relative to control.

Activity calls are given as the source filed them. The rule behind the calls is not given here.

Regarding `COC(=O)c1ccc(C2C(C(=O)c3ccncc3)=C(O)C(=O)N2CCc2c[nH]cn2)cc1` (centres undefined), the Activity in test [1] came out at 101%; in test [2] it was 95%; in test [3], 89%; in test [4], 94%.
As to `COC(=O)c1ccc(C2C(C(=O)c3ccccc3)=C(O)C(=O)N2CCc2c[nH]c3ccccc23)cc1` (centres undefined), the Activity in test [1] came to 116%; in test [2], 85%; in test [3], 143%; in test [4] it was 79%. Moreover, the max activation in test [3] was 161%. The EC50 in test [5] is 17 µM.
For the compound `CCOC(=O)c1ccc(C2C(C(=O)c3cccnc3)=C(O)C(=O)N2CCc2c[nH]c3ccccc23)cc1` (centres undefined), the Activity in test [1] came out at 97%; in test [2], 71%; in test [3], 201%; in test [4], 83%. Besides, the max activation in test [3] came out at 207%. Also, the EC50 in test [5] was 8.2 µM.
Consider `COC(=O)c1ccc(C2C(C(C)=O)=C(O)C(=O)N2CCc2c[nH]c3ccccc23)c(O)c1` (centres undefined), for which the Activity is 107% in test [1], 86% in test [2], 173% in test [3] and 88% in test [4]. Moreover, the max activation in test [3] amounted to 202%. Also, the EC50 in test [5] worked out at 15 µM.
Consider `CCOC(=O)c1ccc(C2C(C(C)=O)=C(O)C(=O)N2CCc2c(C)[nH]c3ccccc23)cc1` (centres undefined), for which the Activity in test [1] came out at 108%; in test [2], 99%; in test [3] it was 220%; in test [4], 85%. In addition, the max activation in test [3] turned out to be 265%. The EC50 in test [5] was 13 µM.
With `COC(=O)c1ccc(C2C(C(=O)c3cccnc3)=C(O)C(=O)N2CCc2c[nH]c3ccc(OC)cc23)cc1` (centres undefined), the Activity was determined as 112% in test [1], 90% in test [2], 94% in test [3] and 91% in test [4].
`COC(=O)c1ccccc1C1C(C(C)=O)=C(O)C(=O)N1CCc1c[nH]c2ccccc12` (centres undefined): the Activity was 88% in test [1], 78% in test [2], 99% in test [3] and 93% in test [4].
Regarding `CNC(=O)c1ccc(C2C(C(=O)c3cccnc3)=C(O)C(=O)N2CCc2c[nH]c3ccccc23)cc1` (centres undefined), the Activity in test [1] came to 96%; in test [2], 105%; in test [3] it was 93%; in test [4], 89%.
As for `COC(=O)c1ccc(C2C(C(C)=O)=C(O)C(=O)N2CCc2c(C)[nH]c3ccccc23)cc1` (stereo in doubt; 106a), in test [3], the max activation was found to be 259%.
`COC(=O)c1ccc(C2C(C(=O)c3cccc(OC)c3)=C(O)C(=O)N2CCc2c[nH]c3ccccc23)cc1` (centres undefined): the Activity in test [1] worked out at 92%; in test [2] it was 90%; in test [3] it was 109%; in test [4], 80%.
The matching figures for `COC(=O)c1ccc(C2C(C(=O)c3cccnc3)=C(O)C(=O)N2CCc2c[nH]c3cccc(C)c23)cc1` (centres undefined): 112%, 70%, 85% and 74%.
The matching figures for `CC(=O)C1=C(O)C(=O)N(CCc2c[nH]c3ccccc23)C1c1ccc(C(=O)OC(C)(C)C)cc1` (centres undefined): 99%, 81%, 85% and 66%.
Regarding `COC(=O)c1ccc(C2C(C(=O)c3ccncc3)=C(O)C(=O)N2Cc2c[nH]c3ccccc23)cc1` (centres undefined), the Activity turned out to be 106% in test [1], 101% in test [2], 84% in test [3] and 87% in test [4].
For `NC(=O)c1ccc(C2C(C(=O)c3cccnc3)=C(O)C(=O)N2CCc2c[nH]c3ccccc23)cc1` (centres undefined), the Activity worked out at 101% in test [1], 92% in test [2], 90% in test [3] and 91% in test [4].
With `COC(=O)c1ccc(C2C(C(C)=O)=C(O)C(=O)N2CCc2c(C)[nH]c3ccccc23)cc1` (stereo in doubt; 106b), the outcome in test [3] was inactive.
Consider `COC(=O)c1ccc(C2C(C(C)=O)=C(O)C(=O)N2CCc2c[nH]c3ccccc23)cc1F` (centres undefined), for which the Activity in test [1] was 99%; in test [2], 83%; in test [3], 114%; in test [4], 93%.
For the compound `COC(=O)c1ccc(C2C(C(C)=O)=C(O)C(=O)N2CCc2c[nH]c3ccccc23)cc1Cl` (centres undefined), the Activity in test [1] turned out to be 88%; in test [2], 95%; in test [3], 113%; in test [4] it was 83%.
The matching figures for `COC(=O)c1ccc(C2C(C(=O)c3cccnc3)=C(O)C(=O)N2CCc2coc3ccccc23)cc1` (centres undefined): 96%, 83%, 113% and 80%.
Take `COC(=O)c1cccc(C2C(C(C)=O)=C(O)C(=O)N2CCc2c[nH]c3ccccc23)c1` (centres undefined): the Activity was found to be 99% in test [1], 88% in test [2], 94% in test [3] and 94% in test [4].
As to `COC(=O)c1ccc(C2C(C(=O)c3ccccn3)=C(O)C(=O)N2CCc2c[nH]c3ccccc23)cc1` (centres undefined), the Activity came to 106% in test [1], 78% in test [2], 97% in test [3] and 75% in test [4].
On to `COC(=O)c1ccc(C2C(C(C)=O)=C(N)C(=O)N2CCc2c[nH]c3ccccc23)cc1` (centres undefined), for which the Activity in test [1] was 93%; in test [2], 85%; in test [3], 102%; in test [4] it was 75%.
`CN(C)C(=O)c1ccc(C2C(C(=O)c3cccnc3)=C(O)C(=O)N2CCc2c[nH]c3ccccc23)cc1` (centres undefined): the Activity in test [1] is 118%; in test [2], 86%; in test [3], 101%; in test [4] it was 89%.
The matching figures for `CC(=O)C1=C(O)C(=O)N(CCc2c[nH]c3ccccc23)C1c1ccc(C(=O)O)cc1` (centres undefined): 100%, 94%, 93% and 88%.
Regarding `COC(=O)c1ccc(C2C(C(=O)c3cccnc3)=C(O)C(=O)N2CCCc2c[nH]c3ccccc23)cc1` (centres undefined), the Activity in test [1] came to 96%; in test [2], 93%; in test [3], 84%; in test [4], 98%.
For `CC(=O)C1=C(O)C(=O)N(CCc2c[nH]c3ccccc23)C1c1ccc(C(=O)OC(C)C)cc1` (centres undefined), the Activity in test [1] is 96%; in test [2], 95%; in test [3] it was 102%; in test [4], 83%.
In the case of `COC(=O)c1ccc(C2C(C(C)=O)=C(O)C(=O)N2CCc2c[nH]c3ccccc23)cc1C` (centres undefined), the Activity in test [1] stood at 108%; in test [2], 91%; in test [3], 88%; in test [4], 86%.
The matching figures for `COC(=O)c1ccc(C2C(C(C)=O)=C(O)C(=O)N2CCc2c[nH]c3ccccc23)cc1OC` (centres undefined): 98%, 80%, 92% and 86%.
In the case of `COC(=O)c1ccc(C2C(C(C)=O)=C(O)C(=O)N2CCc2c(C)[nH]c3ccccc23)cc1` (racemic), the Activity in test [1] came to 97%; in test [2], 88%; in test [3], 179%; in test [4], 95%. For the same compound, the max activation in test [3] was 217%.
The like results for `NS(=O)(=O)c1ccc(C2C(C(=O)c3cccnc3)=C(O)C(=O)N2CCc2c[nH]c3ccccc23)cc1` (centres undefined) were, in that order, 86%, 82%, 123%, 83% and 130%.
As for `COC(=O)c1ccc(C2C(C(C)=O)=C(O)C(=O)N2CCc2ccccc2)cc1` (centres undefined), the Activity in test [1] was 108%; in test [2], 117%; in test [3], 95%; in test [4] it was 99%.
Consider `CC(=O)C1=C(O)C(=O)N(CCc2c[nH]c3ccccc23)C1c1ccc([N+](=O)[O-])cc1` (centres undefined), for which the Activity is 106% in test [1], 83% in test [2], 94% in test [3] and 77% in test [4].
The matching figures for `COC(=O)c1ccc(C2C(C(=O)c3cccnc3)=C(O)C(=O)N2CCc2cn(C)c3ccccc23)cc1` (centres undefined): 111%, 87%, 106% and 85%.
For `N#Cc1ccc(C2C(C(=O)c3cccnc3)=C(O)C(=O)N2CCc2c[nH]c3ccccc23)cc1` (centres undefined), the Activity in test [1] was determined as 98%; in test [2], 89%; in test [3], 100%; in test [4] it was 94%.
Turning to `CNS(=O)(=O)c1ccc(C2C(C(=O)c3cccnc3)=C(O)C(=O)N2CCc2c[nH]c3ccccc23)cc1` (centres undefined), the Activity came out at 74% in test [1], 88% in test [2], 114% in test [3] and 73% in test [4].
`COC(=O)c1ccc(C2C(C(=O)c3ccncc3)=C(O)C(=O)N2CCn2cnc3ccccc32)cc1` (centres undefined): the Activity in test [1] was 104%; in test [2], 107%; in test [3] it was 84%; in test [4], 89%.
